Data taken from paper PMC6601336 (ACS chemical biology, 2019).
Positions count from the first letter of the chain named.

How the values were obtained:
LasR T75V/Y93F = target: T1, LasR T75V/Y93F (Pseudomonas aeruginosa, UniProt P25084, T75V/Y93F); test: E. coli lasB-lux reporter assay, LasR T75V/Y93F; assay type: cell-based; conditions: read-out: EC50 in the plasB-lux assay; LasR T75V/Y93F
T1 sequence (P25084 1-239 T75V/Y93F): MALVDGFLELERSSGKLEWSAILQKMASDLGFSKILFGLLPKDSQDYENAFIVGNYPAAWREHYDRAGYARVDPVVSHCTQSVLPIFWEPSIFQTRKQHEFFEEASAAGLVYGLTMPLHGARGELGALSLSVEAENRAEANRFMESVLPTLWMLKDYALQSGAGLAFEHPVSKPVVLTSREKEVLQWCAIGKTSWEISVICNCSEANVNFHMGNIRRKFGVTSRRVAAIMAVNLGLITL

WT LasR LBD = target: T2, WT LasR LBD (Pseudomonas aeruginosa, UniProt P25084); test: Protein solubility assay, WT LasR LBD produced in E. coli; assay type: cell-based; conditions: induction at 25°C; 10 μM compound
T2 sequence (P25084 1-173 limits assumed): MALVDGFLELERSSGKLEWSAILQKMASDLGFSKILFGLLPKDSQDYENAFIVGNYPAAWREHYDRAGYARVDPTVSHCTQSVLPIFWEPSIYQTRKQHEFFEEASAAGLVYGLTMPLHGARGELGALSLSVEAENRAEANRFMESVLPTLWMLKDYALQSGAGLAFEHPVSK
Summary of the method: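 E. coli BL21(DE3) with plasmid-borne 6xHis-WT LasR LBD were grown overnight, diluted 1:500 in LB with ampicillin and grown to OD600 0.5. Cells were induced with 1 mM IPTG plus test compound at 10 μM final, then shaken 4 h at 25°C or 37°C. Whole-cell lysate and soluble fractions were compared by band intensity. Fraction soluble = soluble band / whole-cell lysate band.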

LasR T75V = target: T3, LasR T75V (Pseudomonas aeruginosa, UniProt P25084, T75V); test: E. coli lasB-lux reporter assay, LasR T75V; assay type: cell-based; conditions: read-out: EC50 in the plasB-lux assay; LasR T75V; NR = non-responsive
T3 sequence (P25084 1-239 T75V): T1 sequence (P25084 1-239 T75V/Y93F) with F93Y

LasR = conditions: cited from earlier work
LasR Y93F/A127W = target: T4, LasR Y93F/A127W (Pseudomonas aeruginosa, UniProt P25084, A127W/Y93F); test: E. coli lasB-lux reporter assay, LasR Y93F/A127W; assay type: cell-based; conditions: read-out: EC50 in the plasB-lux assay; LasR Y93F/A127W; NR = non-responsive
T4 sequence (P25084 1-239 Y93F/A127W): T1 sequence (P25084 1-239 T75V/Y93F) with V75T, A127W

luciferase = test: Off-target inhibition of luciferase in the E. coli lasB-lux reporter strain; assay type: cell-based; conditions: high concentrations (>10 μM)
LasR Y93F = target: T5, LasR Y93F (Pseudomonas aeruginosa, UniProt P25084, Y93F); test: E. coli lasB-lux reporter assay, LasR Y93F; assay type: cell-based; conditions: read-out: EC50 in the plasB-lux assay; LasR Y93F; NR = non-responsive
T5 sequence (P25084 1-239 Y93F): T1 sequence (P25084 1-239 T75V/Y93F) with V75T

LasR T75V/Y93F/A127W = target: T6, LasR T75V/Y93F/A127W (Pseudomonas aeruginosa, UniProt P25084, A127W/T75V/Y93F); test: E. coli lasB-lux reporter assay, LasR T75V/Y93F/A127W; assay type: cell-based; conditions: read-out: EC50 in the plasB-lux assay; LasR T75V/Y93F/A127W; NR = non-responsive
T6 sequence (P25084 1-239 T75V/Y93F/A127W): T1 sequence (P25084 1-239 T75V/Y93F) with A127W

pyocyanin production = conditions: cited from earlier work
LasR A127W = target: T7, LasR A127W (Pseudomonas aeruginosa, UniProt P25084, A127W); test: E. coli lasB-lux reporter assay, LasR A127W; assay type: cell-based; conditions: read-out: EC50 in the plasB-lux assay, NR = non-responsive
T7 sequence (P25084 1-239 A127W): T1 sequence (P25084 1-239 T75V/Y93F) with V75T, F93Y, A127W

meta-bromo-thiolactone [mBTL, reference compound]
EC50 (LasR T75V/Y93F): 10 nM
soluble WT LasR LBD (WT LasR LBD): yielded soluble WT LasR LBD
EC50 (LasR T75V): 6 nM
activity on LasR (LasR): is a LasR agonist
EC50 (LasR Y93F/A127W): 9 nM
off-target inhibition of luciferase (luciferase): caused off-target inhibition of luciferase
EC50 (LasR Y93F): 10 nM
EC50 (LasR T75V/Y93F/A127W): 10 nM
effect on pyocyanin (pyocyanin production): inhibiting pyocyanin
EC50 (LasR A127W): 60 nM
